# Experimental data from ChEMBL document CHEMBL1154400, “Pharmacokinetics of single- and multiple-dose oral clarithromycin in soft tissues determined by microdialysis” (Antimicrob Agents Chemother, 2007).
# Key:
# [1] = Ratio of AUC (0 to 24 hrs) in fasting human interstitial-space fluid of skeletal muscle to free AUC (0 to 24 hrs) in fasting human plasma at 250 mg, po; type: ADME, organism-based; details: read-out: Ratio AUC
# How it was run: (§1)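 AUC0-8, AUC0-12 and AUC0-24 by the linear trapezoidal rule. Values at 12 h and 24 h extrapolated as C8 x e^(-kel x t) from the 8-h concentration. At steady state, AUC0-24 = AUC0-12 x 2. Tissue-to-free-plasma ratios use free plasma AUC, from each subject's own protein binding.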
# [2] = Tmax in fasting human plasma at 250 mg, po; type: ADME, organism-based
# How it was run: (§2)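 Healthy male volunteers aged 25-37 y, fasting; single oral 250 mg tablet after 60-min probe equilibration. Microdialysis probes in skeletal muscle and subcutaneous adipose tissue, perfused with Ringer's at 1.5 µl/min; dialysate and antecubital venous blood sampled every 20 min to 4 h, then every 30 min to 8 h. HPLC assay. Interstitial concentration = 100 x Cdialysate/recovery.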
# [3] = Terminal half life in fasting human plasma at 250 mg, po; type: ADME, organism-based; details: read-out: beta t1/2 (converted); how it was run: as §2
# [4] = Drug uptake in human Skeletal muscles assessed as in vivo drug recovery by microdialysis; type: ADME, organism-based, Muscle tissue
# How it was run: (§3)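 Retrodialysis after the 8-h sampling: clarithromycin 5 mg/liter added to the Ringer's perfusate (1.5 µl/min). Recovery (%) = 100 - 100 x Cdialysate/Cperfusate, taken as the mean of two measurements per subject, in muscle and adipose tissue probes.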
# [5] = Tmax in human plasma at 500 mg, po, bid for 3 to 5 days; type: ADME, organism-based
# How it was run: (§4)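 Oral clarithromycin 500 mg b.i.d. for 3-5 days, starting 12 h after a single 250 mg dose; last dose given supervised on the morning of day 2 after a baseline blood draw and a 2-h trough dialysate. Sampling as on day 1: microdialysis of muscle and adipose tissue plus venous plasma over 8 h, HPLC. Dialysate concentrations corrected for individual recovery.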
# [6] = AUC (0 to 24 hrs) in fasting human interstitial-space fluid of subcutaneous adipose tissue at 250 mg, po; type: ADME, organism-based; how it was run: as §2
# Homo sapiens [7] = experiment: Free AUC (0 to 24 hrs) in human plasma at 500 mg, po, bid for 3 to 5 days; type: ADME, organism-based; details: in vivo
# How it was run: (§5)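 Free plasma concentrations obtained by applying each volunteer's measured protein binding to total plasma concentrations, measured by HPLC after the 250 mg single dose or the 500 mg b.i.d. steady-state dose, with sampling over 8 h.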
# [8] = AUC (0 to 24 hrs) in fasting human interstitial-space fluid of skeletal muscle at 250 mg, po; type: ADME, organism-based, Muscle tissue; design: time < 24 hr, dose 250 mg, route oral; how it was run: as §2
# [9] = Ratio of AUC (0 to 24 hrs) in fasting human interstitial-space fluid of subcutaneous adipose tissue to free AUC (0 to 24 hrs) in fasting human plasma at 250 mg, po; type: ADME, organism-based; details: read-out: Ratio AUC; how it was run: as §1
# [10] = AUC (0 to 8 hrs) in fasting human plasma at 250 mg, po; type: ADME, organism-based; design: dose 250 mg, time < 8 hr, route oral; how it was run: as §2
# [11] = Tmax in fasting human interstitial-space fluid of subcutaneous adipose tissue at 250 mg, po; type: ADME, organism-based; how it was run: as §2
# [12] = Terminal half life in human plasma at 500 mg, po, bid for 3 to 5 days; type: ADME, organism-based; details: read-out: beta t1/2 (converted); how it was run: as §4
# Homo sapiens [13] = experiment: Free AUC (0 to 8 hrs) in fasting human plasma at 250 mg, po; type: ADME, organism-based; details: in vivo; how it was run: as §5
# [14] = Drug uptake in human adipose tissue assessed as in vivo drug recovery by microdialysis; type: ADME, organism-based; how it was run: as §3
# [15] = AUC (0 to 24 hrs) in fasting human plasma at 250 mg, po; type: ADME, organism-based; design: dose 250 mg, time < 24 hr, route oral; how it was run: as §2
# [16] = AUC (0 to 24 hrs) in human interstitial-space fluid of subcutaneous adipose tissue at 500 mg, po, bid for 3 to 5 days; type: ADME, organism-based; how it was run: as §4
# [17] = AUC (0 to 24 hrs) in human plasma at 500 mg, po, bid for 3 to 5 days; type: ADME, organism-based; design: time < 24 hr, dose 500 mg, route oral; how it was run: as §4
# [18] = AUC (0 to 24 hrs) in human interstitial-space fluid of skeletal muscle at 500 mg, po, bid for 3 to 5 days; type: ADME, organism-based, Muscle tissue; design: dose 500 mg, time < 24 hr, route oral; how it was run: as §4
# [19] = Terminal half life in human interstitial-space fluid of skeletal muscle at 500 mg, po, bid for 3 to 5 days; type: ADME, organism-based, Muscle tissue; details: read-out: beta t1/2 (converted); how it was run: as §4
# Homo sapiens [20] = experiment: Free Cmax in human plasma at 500 mg, po, bid for 3 to 5 days; type: ADME, organism-based; details: in vivo; how it was run: as §5
# [21] = Tmax in fasting human interstitial-space fluid of skeletal muscle at 250 mg, po; type: ADME, organism-based, Muscle tissue; how it was run: as §2
# Homo sapiens [22] = experiment: Free Cmax in fasting human plasma at 250 mg, po; type: ADME, organism-based; details: in vivo; how it was run: as §5
# [23] = Cmax in human plasma at 500 mg, po, bid for 3 to 5 days; type: ADME, organism-based; design: dose 500 mg, route oral; how it was run: as §4
# [24] = Tmax in fasting human plasma unbound fraction at 250 mg, po; type: ADME, organism-based; how it was run: as §5
# [25] = Total clearance in fasting human plasma at 250 mg, po; type: ADME, organism-based
# [26] = Tmax in human interstitial-space fluid of skeletal muscle at 500 mg, po, bid for 3 to 5 days; type: ADME, organism-based, Muscle tissue; how it was run: as §4
smiles,measurement,setting,value
CC[C@H]1OC(=O)[C@H](C)[C@@H](O[C@H]2C[C@@](C)(OC)[C@@H](O)[C@H](C)O2)[C@H](C)[C@@H](O[C@@H]2O[C@H](C)C[C@H](N(C)C)[C@H]2O)[C@](C)(OC)C[C@@H](C)C(=O)[C@H](C)[C@@H](O)[C@]1(C)O [CLARITHROMYCIN],Kp uu,[1],0.42
same,Tmax,[2],2.6 h
same,half-life,[3],1.9 h
same,Activity,[4],54.3%
same,Tmax,[5],3.2 h
same,AUC(0-t),[6],350 ng·h/mL
same,fAUC,Homo sapiens [7],5850 ng·h/mL
same,AUC(0-t) at 24 h,[8],480 ng·h/mL
same,Kp uu,[9],0.29
same,AUC(0-t) at 8 h,[10],3630 ng·h/mL
same,Tmax,[11],3 h
same,half-life,[12],3.7 h
same,fAUC,Homo sapiens [13],990 ng·h/mL
same,Activity,[14],57.7%
same,AUC(0-t) at 24 h,[15],4450 ng·h/mL
same,AUC,[16],2220 ng·h/mL
same,AUC at 24 h,[17],26800 ng·h/mL
same,AUC at 24 h,[18],2420 ng·h/mL
same,half-life,[19],3.8 h
same,fCmax,Homo sapiens [20],0.58 mg/L
same,Tmax,[21],3 h
same,fCmax,Homo sapiens [22],0.31 mg/L
same,Cmax,[23],2210 ng/mL
same,Tmax,[24],2.6 h
same,CL/F,[25],620 mL/min
same,Tmax,[26],3.8 h
